The source made the active and inactive calls. The calls are words filed in the database; no cut-off is given here.
Assays:
Mus musculus [1] = test: Antiobesity activity in ddY mouse assessed as inhibition of AgRP mRNA level in hypothalamus at 50 mg/kg, po for 4 days relative to control; assay type: functional
In short: (§1)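 Male ddY mice dosed po once daily at 15:00–17:00 for 4 d. Hypothalamus dissected 1 h after final dose, held in RNAlater, total RNA extracted. NPY and AgRP mRNA quantified by SYBR qPCR (40 cycles, annealing 58 °C) by relative quantification normalised to β-actin and expressed as ratio to control; n = 6, mean ± SEM.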

Mus musculus [2] = test: Antiobesity activity in ddY mouse assessed as inhibition of neuropeptide Y mRNA level in hypothalamus at 25 mg/kg, po for 4 days relative to control; assay type: functional; in short: as §1
Mus musculus [3] = test: Antiobesity activity in ddY mouse assessed as inhibition of AgRP mRNA level in hypothalamus at 25 mg/kg, po for 4 days relative to control; assay type: functional; in short: as §1
Mus musculus [4] = test: Antiobesity activity in ddY mouse assessed as food intake at 50 mg/kg, po measured upto 3 days (RVb = 15.2 g); assay type: functional
Mus musculus [5] = test: Antiobesity activity in ddY mouse assessed as gastric emptying at 25 mg/kg, po measured for 30 mins by Phenol red method (RVb = 90.4 +/- 1.2 %); assay type: functional, Stomach
Mus musculus [6] = test: Antiobesity activity in ddY mouse assessed as inhibition of food intake at 50 mg/kg, po; assay type: functional, organism-based; set-up: dose 50 mg/kg
Ileum [7] = test: Induction of 5-HT release from ddY mouse ileum assessed as remaining 5-HT per gram of tissue at 1000 µM after 20 mins by HPLC (RVb = 68.8 +/- 12.4 ng/g tissue)
Mus musculus [8] = test: Antiobesity activity in capsaicin-treated ddY mouse assessed as reduction in food intake at 50 mg/kg, po for 3 days; assay type: functional, organism-based; set-up: dose 50 mg/kg
Mus musculus [9] = test: Antiobesity activity in ddY mouse assessed as inhibition of neuropeptide Y mRNA level in hypothalamus at 50 mg/kg, po for 4 days relative to control; assay type: functional; in short: as §1
Ileum [10] = test: Induction of 5-HT release from ddY mouse ileum assessed as remaining 5-HT per mg of protein at 100 µM after 20 mins by HPLC (RVb = 0.861 +/- 0.164 ng/mg protein)
Mus musculus [11] = test: Antiobesity activity in capsaicin treated ddY mouse assessed as inhibition of gastric emptying at 50 mg/kg, po measured for 30 mins by Phenol red method (RVb = 87.7 +/- 2.3 %); assay type: functional, Stomach; set-up: scale not given: the % may be the effect or the level left
Ileum [12] = test: Induction of 5-HT release from ddY mouse ileum assessed per gram of tissue at 100 µM after 20 mins by HPLC (RVb = 11.2 +/- 1.3 ng/g tissue)
Mus musculus [13] = test: Antiobesity activity in ddY mouse assessed as gastric emptying at 50 mg/kg, po measured for 30 mins by Phenol red method (RVb = 90.4 +/- 1.2 %); assay type: functional, Stomach
Ileum [14] = test: Induction of 5-HT release from ddY mouse ileum assessed as remaining 5-HT per gram of tissue at 100 uM after 20 mins by HPLC (RVb = 68.8 +/- 12.4 ng/g tissue)
Mus musculus [15] = test: Antiobesity activity in capsaicin treated ddY mouse assessed as gastric emptying at 25 mg/kg, po measured for 30 mins by Phenol red method (RVb = 87.7 +/- 2.3 %); assay type: functional, Stomach
Ileum [16] = test: Induction of 5-HT release from ddY mouse ileum assessed as remaining 5-HT per mg of protein at 1000 µM after 20 mins by HPLC (RVb = 0.861 +/- 0.164 ng/mg protein)
Ileum [17] = test: Induction of 5-HT release from ddY mouse ileum assessed per gram of tissue at 1000 µM after 20 mins by HPLC (RVb = 11.2 +/- 1.3 ng/g tissue)
Mus musculus [18] = test: Antiobesity activity in capsaicin-treated ddY mouse assessed as gastric emptying at 25 mg/kg, po measured for 30 mins by Phenol red method (RVb = 85.8 +/- 2 %); assay type: functional, Stomach
Mus musculus [19] = test: Antiobesity activity in capsaicin treated ddY mouse assessed as gastric emptying at 50 mg/kg, po measured for 30 mins by Phenol red method (RVb = 85.8 +/- 2 %); assay type: functional, Stomach
Mus musculus [20] = test: Antiobesity activity in ddY mouse assessed as gastric emptying at 25 mg/kg, po measured for 30 mins by Phenol red method (RVb = 86.6 +/- 1.8 %); assay type: functional, Stomach
Mus musculus [21] = test: Antiobesity activity in ddY mouse assessed as gastric emptying at 50 mg/kg, po measured for 30 mins by Phenol red method (RVb = 86.6 +/- 1.8 %); assay type: functional, Stomach

CC1(C)C[C@H]2C3=CC[C@@H]4[C@@]5(C)CC[C@H](O[C@@H]6O[C@H](C(=O)O)[C@@H](O)[C@H](O[C@@H]7OC[C@H](O)[C@H](O)[C@H]7O[C@@H]7OC[C@@H](O)[C@H](O)[C@H]7O)[C@H]6O[C@@H]6O[C@H](CO)[C@H](O)[C@H](O)[C@H]6O)C(C)(C)[C@@H]5CC[C@@]4(C)[C@]3(C)[C@@H](O)[C@@H](O)[C@@]2(CO)[C@@H](O)[C@@H]1O was tested, and the inhibition (Mus musculus [1]) was “inactive”, the inhibition (Mus musculus [2]) was “inactive” and the inhibition (Mus musculus [3]) was “inactive”.
In the case of C/C=C(\C)C(=O)O[C@H]1[C@H](OC(C)=O)[C@]2(CO)[C@H](O)[C@H](O)[C@]3(C)C(=CC[C@@H]4[C@@]5(C)CC[C@H](O[C@@H]6O[C@H](C(=O)O)[C@@H](O)[C@H](O[C@@H]7OC[C@H](O)[C@H](O)[C@H]7O[C@@H]7OC[C@@H](O)[C@H](O)[C@H]7O)[C@H]6O[C@@H]6O[C@H](CO)[C@H](O)[C@H](O)[C@H]6O)C(C)(C)[C@@H]5CC[C@]43C)[C@@H]2CC1(C)C [CHAKASAPONIN III], the Activity (Mus musculus [4]) is reported as 12.6 g.
For C/C=C(\C)C(=O)O[C@H]1[C@H](OC(=O)/C(C)=C/C)[C@]2(CO)[C@H](O)[C@H](O)[C@]3(C)C(=CC[C@@H]4[C@@]5(C)CC[C@H](O[C@@H]6O[C@H](C(=O)O)[C@@H](O)[C@H](O[C@@H]7OC[C@H](O)[C@H](O)[C@H]7O[C@@H]7OC[C@@H](O)[C@H](O)[C@H]7O)[C@H]6O[C@@H]6O[C@H](CO)[C@H](O)[C@H](O)[C@H]6O)C(C)(C)[C@@H]5CC[C@]43C)[C@@H]2CC1(C)C [CHAKASAPONIN II], the Activity (Mus musculus [5]) was 77.9%, the inhibition (Mus musculus [6]) was “Active” and the Activity (Ileum [7]) was 31.6 ng/g. The Activity (Mus musculus [8]) was “Active”, the “fold change (FC)” value (Mus musculus [1]) was 1.03 and the “fold change (FC)” value (Mus musculus [9]) was 0.63. For the same molecule, the Activity (Ileum [10]) was 0.659 ng/mg, the “fold change (FC)” value (Mus musculus [2]) was 1.09 and the Activity (Mus musculus [11]) was 67.1%. The Activity (Ileum [12]) was 15.6 ng/g, the “fold change (FC)” value (Mus musculus [3]) was 1.08 and the Activity (Mus musculus [13]) was 57.6%. For the same molecule, the Activity (Ileum [14]) was 50.8 ng/g, the Activity (Mus musculus [15]) was 81.4% and the Activity (Ileum [16]) was 0.396 ng/mg. It also gave an Activity (Ileum [17]) of 28.3 ng/g.
C/C=C(\C)C(=O)O[C@H]1[C@H](OC(C)=O)[C@]2(CO)[C@H](O)C[C@]3(C)C(=CC[C@@H]4[C@@]5(C)CC[C@H](O[C@@H]6O[C@H](C(=O)O)[C@@H](O)[C@H](O[C@@H]7OC[C@H](O)[C@H](O)[C@H]7O[C@@H]7OC[C@@H](O)[C@H](O)[C@H]7O)[C@H]6O[C@@H]6O[C@H](CO)[C@H](O)[C@H](O)[C@H]6O)C(C)(C)[C@@H]5CC[C@]43C)[C@@H]2CC1(C)C [CHAKASAPONINS I] showed an Activity (Mus musculus [18]) of 79.2%, an Activity (Mus musculus [19]) of 68% and an Activity (Mus musculus [20]) of 76.4%. It also gave an Activity (Mus musculus [21]) of 55.7% and an Activity (Mus musculus [4]) of 10.5 g.
